# Where “and” joins values, the source holds several entries; their conditions need not be identical. Identical values can stand only once.
# Tested on: HEK-293T
# Assay: Multiplex assay against HEK293T
# Type: toxicity, cell-based
# Settings: human
# Summary of the method: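 Cells stained live at seeding with Hoechst33342, BioTracker Green Microtubule Cytoskeleton Dye, MitoTracker Red and Annexin V Alexa Fluor 680 were imaged on a CQ1 microscope at 37°C and 5% CO2 after compound addition. Their classification by CellPathfinder machine-learning gating ran from Hoechst high-intensity objects versus normal cells, to healthy, pyknosed or fragmented nuclei among normal cells, to mitotic or apoptotic among pyknosed cells. Tubulin, mitochondrial-mass and membrane-permeability phenotypes are per cents of healthy-nucleus cells.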
# [1] = 12 h, 1 µM, compound concentration 1 uM
# [2] = 12 h, 10 µM, compound concentration 10 uM
# [3] = 24 h, 1 µM, compound concentration 1 uM
# [4] = 24 h, 10 µM, compound concentration 10 uM
# [5] = 48 h, 1 µM, compound concentration 1 uM
# [6] = 48 h, 10 µM, compound concentration 10 uM
smiles,measurement,setting,value
Cc1cc(=O)n(C)c2cc(N3C(=O)CC[C@H](NS(=O)(=O)CC(C)C)[C@H]3c3ccc(Cl)cc3)ccc12,Population Apoptotic (%),[1],43% and 63%
same,Population Fragmented Nuclei (%),[1],7% and 6%
same,Population Healthy Nuclei (%),[1],83% and 78%
same,Population Hoechst High Intensity Objects (%),[1],8% and 6%
same,Population Membrane Permeable-Phenotype (%),[1],0%
same,Population Mitochondria Different-Phenotype (%),[1],41% and 53%
same,Population Mitotic Cells (%),[1],56% and 36%
same,Population Normal (%),[1],91% and 93%
same,Population Pyknosed Nuclei (%),[1],8% and 14%
same,Population Tubulin-Different-Phenotype (%),[1],32% and 14%
same,Total Cell Count,[1],454 and 265
same,Population Apoptotic (%),[2],47% and 50%
same,Population Fragmented Nuclei (%),[2],4% and 6%
same,Population Healthy Nuclei (%),[2],70% and 66%
same,Population Hoechst High Intensity Objects (%),[2],11% and 16%
same,Population Membrane Permeable-Phenotype (%),[2],0%
same,Population Mitochondria Different-Phenotype (%),[2],75% and 86%
same,Population Mitotic Cells (%),[2],52% and 49%
same,Population Normal (%),[2],88% and 83%
same,Population Pyknosed Nuclei (%),[2],24% and 27%
same,Population Tubulin-Different-Phenotype (%),[2],81% and 66%
same,Total Cell Count,[2],368 and 331
same,Population Apoptotic (%),[3],33% and 36%
same,Population Fragmented Nuclei (%),[3],9% and 4%
same,Population Healthy Nuclei (%),[3],81% and 82%
same,Population Hoechst High Intensity Objects (%),[3],4% and 5%
same,Population Membrane Permeable-Phenotype (%),[3],0% and 1%
same,Population Mitochondria Different-Phenotype (%),[3],25% and 42%
same,Population Mitotic Cells (%),[3],66% and 63%
same,Population Normal (%),[3],95% and 94%
same,Population Pyknosed Nuclei (%),[3],9% and 13%
same,Population Tubulin-Different-Phenotype (%),[3],19% and 17%
same,Total Cell Count,[3],646 and 327
same,Population Apoptotic (%),[4],34% and 76%
same,Population Fragmented Nuclei (%),[4],7% and 8%
same,Population Healthy Nuclei (%),[4],72% and 67%
same,Population Hoechst High Intensity Objects (%),[4],9% and 22%
same,Population Membrane Permeable-Phenotype (%),[4],0%
same,Population Mitochondria Different-Phenotype (%),[4],67% and 85%
same,Population Mitotic Cells (%),[4],65% and 23%
same,Population Normal (%),[4],90% and 77%
same,Population Pyknosed Nuclei (%),[4],19% and 23%
same,Population Tubulin-Different-Phenotype (%),[4],67% and 71%
same,Total Cell Count,[4],419 and 328
same,Population Apoptotic (%),[5],25% and 31%
same,Population Fragmented Nuclei (%),[5],14% and 11%
same,Population Healthy Nuclei (%),[5],78% and 79%
same,Population Hoechst High Intensity Objects (%),[5],3% and 7%
same,Population Membrane Permeable-Phenotype (%),[5],0%
same,Population Mitochondria Different-Phenotype (%),[5],17% and 20%
same,Population Mitotic Cells (%),[5],74% and 68%
same,Population Normal (%),[5],96% and 92%
same,Population Pyknosed Nuclei (%),[5],6% and 9%
same,Population Tubulin-Different-Phenotype (%),[5],15% and 17%
same,Total Cell Count,[5],985 and 454
same,Population Apoptotic (%),[6],56% and 66%
same,Population Fragmented Nuclei (%),[6],12%
same,Population Healthy Nuclei (%),[6],77% and 67%
same,Population Hoechst High Intensity Objects (%),[6],10% and 19%
same,Population Membrane Permeable-Phenotype (%),[6],1% and 0%
same,Population Mitochondria Different-Phenotype (%),[6],67% and 76%
same,Population Mitotic Cells (%),[6],43% and 33%
same,Population Normal (%),[6],89% and 80%
same,Population Pyknosed Nuclei (%),[6],10% and 19%
same,Population Tubulin-Different-Phenotype (%),[6],58% and 56%
same,Total Cell Count,[6],548 and 371

# — ChEMBL document CHEMBL5724801, “EUbOPEN Chemogenomics Library - Multiplex” (2024)
